Screening data: PubChem BioAssay, several laboratories
A selection: hits, their analogues and other compounds. The true share with any hit is near 11%.
Lmaj promast: Leishmania major promastigote growth inhibition; Leishmania major promastigotes, resazurin fluorescence viability; inhibition, % at 10 µM; 200,000 compounds, 9% hits;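 note: promastigotes grown with compound for 44 hours at 28 °C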
WT yeast gro inh: growth inhibition of WT yeast, mitochondrial fusion screen; mitochondrial fusion phenotypic screen, WT strain; inhibition, % at 10 µM; 190,000 compounds, 2.1% hits; AID 1362; in the data active = inhibition above about 58%; tested in S. cerevisiae
G6PDH counter: inhibits Leuconostoc G6PDH, flagging false hits in G6PDH-based assays. AID 1020. inhibition, % at 5 µM. 200,000 compounds, 0.12% hits. Purified L. mesenteroides G6PDH, diaphorase/resazurin coupled fluorescence, 45 min
Diaphorase act: counter-screen for diaphorase-based assays: diaphorase activators and chemical reducers | Diaphorase/resazurin coupled assay, resorufin fluorescence, 16 min; stronger effect = higher value; 1 = vehicle wells, 0 = NADH-free wells | activation factor at 20 µM | 190,000 compounds, 0.005% hits | AID 1229;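 active = diaphorase activity raised at least twofold by the compound at 20 µM; inactive = activation factor below 2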
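Material: bacterial diaphorase enzyme (C. kluyveri); amount: enzyme 0.07 U/mL final; reagent: NADH substrate 0.114 mM plus resazurin dye 0.1 mM, final; doses: single compound dose of 20 µM, 1% DMSO final; timing: 16 min enzyme reaction, ambient temperature; measured by: fluorescence of resorufin, 544 nm excitation, 590 nm emission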
Diaph inh CS: counter-screen for diaphorase-based assays: diaphorase inhibitors and chemical oxidizers; 190,000 compounds, 0.69% hits; AID 1217; diaphorase resazurin-to-resorufin fluorescence, NADH, 16 min; bacterial (C. kluyveri) enzyme, not human; inhibition, % at 20 µM;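 active = primary screen inhibition at 20 µM above a set limit, cut at about 50% in these data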;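 note: plate controls were DMSO with full reaction for no effect and wells lacking NADH for full effect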
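Detection: fluorescence of resorufin formed from resazurin, Ex 544/Em 590 nm; test system: Clostridium kluyveri diaphorase enzyme; amount: 0.14 U/mL diaphorase, enzyme working solution; times: 16-min room-temperature incubation before reading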
Active calls of the source: *; nt = no result shown. Cut-off read from the data, not from the text of the source, unless noted: active = inhibition above about 50%; inactive = the rest.

SMILES	Lmaj promast	WT yeast gro inh	G6PDH counter	Diaphorase act	Diaph inh CS
Cn1c(NCCCN2CCOCC2)nc2c1c(=O)n(Cc1ccc(Cl)c(Cl)c1)c(=O)n2C	98.8*	2.4	5.0	1	1.6
CCOC(=O)c1c(=O)n(O)c2ccc(OC)cc2[n+]1[O-]	-3.6	-7.7	4.0	0.7	27.7
COc1cc(NC(C)=O)c2ncccc2c1[N+](=O)[O-]	-6.3	-11.8	15.6	0.4	61.3*
Cn1c(=O)n(Cc2ccccc2)c(=O)c2c1nc1n2CCCN1CCc1ccccc1	100.4*	-4.8	4.4	0.9	14.8
Cc1ccc(OCCOCCN2CCN(C)CC2)c([N+](=O)[O-])c1	-5.7	-17.6	6.1	0.7	31.1
COCCN(CC(=O)NC1CCCCC1)C(=O)CCCC(=O)Nc1ccccn1	7.1	-6.6	9.6	0.9	13.4
CC(=O)Nc1cc(Cl)ccc1OS(=O)(=O)c1ccc(C)cc1	0.5	17.2	5.8	0.9	11.7
O=C(N/N=C/c1ccc([N+](=O)[O-])s1)c1ccccc1	100.2*	51.6	-0.9	1.2	-17.6
COc1cccc(C2c3c(-c4cc(Cl)c(C)cc4O)n[nH]c3C(=O)N2Cc2cccnc2)c1 (configuration not stated)	2.2	-4.3	2.8	0.9	10.3
CC(=O)c1ccc(Nc2ccc(-c3ccccc3F)nn2)cc1	0.9	-14.6	-6.3	1.1	-12.4
CC(C)Oc1ccc(C(=O)N/N=C/c2ccc(-c3ccc(S(=O)(=O)Nc4ncccn4)cc3)o2)cc1	-10.9	-4.3	17.3	0.9	6.8
O=C(CN1CCC(Cc2ccccc2)CC1)N1CCc2ccccc2C1	79.4*	-0.5	-0.9	0.9	14.3
CC(Nc1ccc(Cl)cc1)c1cc(Cl)ccc1O (configuration not stated)	29.1	74.5*	6.3	0.9	12.3
COc1cccc(CN2CCN(Cc3cccc4c3OCO4)CC2CCO)c1 (configuration not stated)	8.4	4.0	10.3	0.9	11.6
O=C1c2c(O)cc(O)cc2O[C@H](c2ccc(O)c(O)c2)[C@H]1O	nt	-6.9	nt	nt	nt
CCOC(=O)C1=C(C)NC(SCc2cc(=O)[nH][nH]2)=C(C#N)C1c1cccs1 (configuration not stated)	-11.1	27.6	-5.3	0.8	18.7
CCC1CCCCN1c1cc(C)nc2cc(-c3cccc(C)c3)nn12 (configuration not stated)	16.4	88.8*	-0.9	0.6	43.5
Cc1ccc(C)c(S(=O)(=O)N2CCN(Cc3ccc(O)c4ncccc34)CC2)c1	99.8*	-25.0	1.8	0.7	28.2
CCc1ccc(CNCc2cccnc2)cc1	90.1*	1.2	33.4	1	0.8
CCOC(=O)c1c(NC(=O)c2ccccc2)sc2c(O)c(CN(CC)CC)ccc12	100.3*	15.6	2.9	0.8	21.6
COc1ccc(CC(C)N2CCN(c3cccc(C(F)(F)F)c3)CC2)cc1OC (configuration not stated)	37.9	17.5	-7.0	0.8	18.5
O=[N+]([O-])c1cc(C(F)(F)F)ccc1N1CCCNCC1	78.7*	3.6	10.6	0.8	18.8
COc1ccc(-c2csc(Cc3nnc4n3CCCCC4)n2)cc1OC	59.6*	-16.2	4.9	0.9	11.1
O=C1OCC2=C1C(c1ccc(F)cc1)CC(=O)N2c1ccccc1 (configuration not stated)	-7.3	5.6	3.1	1	-3.7
O=C(COc1ccc([N+](=O)[O-])cc1)N/N=C/c1cc([N+](=O)[O-])ccc1N1CCOCC1	-3.5	9.4	-79.4	0.8	22.8
SMILES	Lmaj promast	WT yeast gro inh	G6PDH counter	Diaphorase act	Diaph inh CS
Cc1sc(NC(=O)c2ccco2)c(C(c2cccnc2)N2CCN(C)CC2)c1C (configuration not stated)	9.1	6.6	4.7	0.9	6.9
CC(C)(C)n1ncc2c(=O)n(Cc3cccc(Cl)c3)cnc21	7.0	-14.3	5.7	0.9	5.9
Cn1cc([C@@H]2C[C@H]3CN(Cc4cccc(Cl)c4)C(=O)[C@]34CCCN24)c(-c2ccccc2)n1	42.0	13.8	4.5	0.7	25.3
Cc1cc(-c2csc(NC(=O)c3cc4ccccc4o3)n2)c(C)n1C	-1.1	8.1	2.8	0.5	49.4
COc1ccc(S(=O)(=O)N2CCC(C(=O)N3CCCCC3)CC2)cc1Cl	7.0	-4.7	-6.6	0.8	15.9
O=C(/C=C/c1cccc(O)c1)c1cccnc1	98.6*	5.5	1.0	1	4.1
CC(=O)c1c(NCc2ccccc2)nc(=O)n(-c2ccccc2)c1C	-1.0	5.9	3.4	0.9	8.9
O=C(NCC1CCCO1)Nc1ccc2c(c1)OCO2 (configuration not stated)	4.4	14.1	2.6	0.9	13.8
O=C(NCc1ccccc1)C(c1ccccc1)N(Cc1ccc2c(c1)OCO2)C(=O)Cc1cccs1 (configuration not stated)	78.7*	28.9	1.1	0.9	7.3
Cc1sc2ncnc(Sc3nnnn3-c3ccccc3)c2c1C	88.7*	-13.9	-5.2	0.8	17.8
CCC(/C=C1\Sc2ccc(OC)cc2N1CC)=C\c1sc2ccc(OC)cc2[n+]1CCCS(=O)(=O)[O-]	99.7*	74.6*	5.5	0.9	14.4
COc1cc(CNCc2ccncc2)cc(Br)c1OCc1ccccc1F	97.8*	8.2	-5.0	1	-2.4
COc1ccc2[nH]c(=O)c(CN(Cc3cccs3)C(=S)Nc3cccc(C)c3)cc2c1	99.7*	29.7	-6.7	1	4.0
O=C(NCCCN1CCCC1)c1ccc(CSCc2cccc(Cl)c2)o1	98.5*	-14.1	8.7	0.9	8.5
COc1ccccc1/C=N/NC(=O)Cn1cnc([N+](=O)[O-])n1	4.1	-0.2	0.3	1	-0.8
COc1ccc(/C=N\NC(=O)c2nn(C)cc2Cl)cc1CN1CCOCC1	-1.5	2.0	3.6	1.1	-5.2
O=C(CSc1nnnn1-c1ccccc1)NCc1cccs1	-7.7	73.8*	6.0	0.9	6.7
Oc1c(C(Nc2cccc(C(F)(F)F)c2)c2ccncc2)ccc2cccnc12 (configuration not stated)	100.1*	35.0	3.2	0.8	21.4
O=c1cc2c(nn1Cc1ccc(F)cc1)-c1ccccc1CC2	10.2	57.9	8.5	1	4.0
COc1ccc(-c2c(C#N)c(SCC(=O)Nc3ccccc3)nc3c2CCCC3)cc1	92.0*	nt	nt	nt	nt
O=[N+]([O-])c1ccc(Sc2nccn2Cc2ccccc2)c([N+](=O)[O-])c1	100.7*	-20.1	-6.2	0.9	12.8
